A short description of data set [1]: Bioavailability in rat of PMEA prodrug. The class given is ADME, organism-based. As to conditions: in vivo. The method in brief:
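Male rats fasted 12-18 h, three per route. Reference: parent phosphonate iv bolus 30 mg/kg in normal saline via tail vein. Oral: parent at 30 mg/kg in 5% DMSO/water by gastric intubation; prodrugs as 5% DMSO/water solutions at 24-43 mg/kg PMEA equivalents. Urine collected 0-24 and 24-48 h in metabolism cages. PMEA measured by reversed-phase HPLC with fluorometric detection. Bioavailability = dose-normalized 0-48 h urinary PMEA, oral vs iv.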

In a further data set the test system is Vero. Put plainly: Concentration that reduced plaque formation by 50% was measured in HSV-2 infected vero cells in vitro. The data set is classed as functional, cell-based. As to conditions: Chlorocebus sabaeus. In short, it runs like this: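 Plaque reduction assay against HSV-2 strain G in infected Vero cells. IC50 taken as the concentration giving 50% reduction in plaque formation.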

The nature of data set [2]: Oral bioavailability of compound in monkey. The note with it: simiiformes, in vivo, read-out: Bioavailabiility. The class given is ADME, organism-based.
Data set [3] in a line: Oral bioavailability of compound in rat. The class given is ADME, organism-based. The note with it: in vivo, read-out: Bioavailabiility. In short, it runs like this:
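Fasted (12-18 h) male rats, three per route. Prodrugs were given by gastric intubation in 5% DMSO/water at 24-43 mg/kg PMEA equivalents. The reference was PMEA 30 mg/kg as an iv tail-vein bolus in saline. Urine was collected 0-24 and 24-48 h in metabolism cages and PMEA quantified by reversed-phase HPLC with fluorometric detection. Bioavailability is dose-normalized 0-48 h urinary PMEA, oral versus iv.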

Molecules are shown by their SMILES. Bounds are passed on as bounds.

Consider `CC1(C)CNP(=O)(COCCn2cnc3c(N)ncnc32)NC1`, for which the F in data set [1] is reported as 5.8%. On to `CCN(CC)P(=O)(COCCn1cnc2c(N)ncnc21)N(CC)CC`, for which, in data set [1], the F is given as 7.2%. Regarding `Nc1ncnc2c1ncn2CCOCP(=O)(O)OCC(Cl)(Cl)Cl`, the F in data set [1] was 2.5%. Turning to `CC(C)OP(=O)(COCCn1cnc2c(N)ncnc21)OC(C)C`, the F in data set [1] is 44.4%.

Consider `CC(C)OP(=O)(O)COCCn1cnc2c(N)ncnc21`, for which, in data set [1], the F was 5%. As to `COP(=O)(O)COCCn1cnc2c(N)ncnc21`, in data set [1], the F was determined as 1.4%.

Turning to `CC(C)(CN)CNP(=O)(O)COCCn1cnc2c(N)ncnc21`, in data set [1], the F was determined as 10.6%.

On to `CC(C)(CO)COP(=O)(O)COCCn1cnc2c(N)ncnc21`, for which, in data set [1], the F turned out to be 0%.

With `CCN(CC)C(=O)COP(=O)(COCCn1cnc2c(N)ncnc21)OCOC(=O)C(C)(C)C` (stereo not given), in data set [1], the F is given as 2.2%. One may read the IC50 as the concentration at which inhibition is half-maximal. `CCC(=O)OCOP(=O)(COCCn1cnc2c(N)ncnc21)OCOC(=O)CC` returned an IC50 in the data set on Vero of 0.4 µM. Consider `CC(C)CCOP(=O)(COCCn1cnc2c(N)ncnc21)OCCC(C)C`, for which, in data set [1], the F is reported as 0.5%. `CC(C)COP(=O)(COCCn1cnc2c(N)ncnc21)OCC(C)C`: the F in data set [1] is 0%. Turning to `CC(C)C(=O)OCOP(=O)(COCCn1cnc2c(N)ncnc21)OCOC(=O)C(C)C`, the IC50 with Vero was < 0.2 µM. As to `Nc1ncnc2c1ncn2CCOCP(=O)(Oc1ccccc1)Oc1ccccc1`, the F in data set [1] is 11.1%. This compound also showed an IC50 in the data set on Vero of 77 µM. For `CCOP(=O)(COCCn1cnc2c(N)ncnc21)OCOC(=O)C(C)(C)C` (stereo not given), in data set [1], the F came out at 34.9%. Same read-out and setting: for `CC(=O)OCC(=O)COC(C)=O` the value was 5.8%; for `Nc1ncnc2c1ncn2CCOCP(=O)(OCC(Cl)(Cl)Cl)OCC(Cl)(Cl)Cl`, 10.6%.

On to `CC(C)(C)C(=O)OCOP(=O)(O)COCCn1cnc2c(N)ncnc21`, for which, in data set [1], the F came out at 6.5%. Also, the IC50 in the data set on Vero came out at 22 µM. `CC1(C)COP(=O)(COCCn2cnc3c(N)ncnc32)OC1`: the F in data set [1] is recorded as 0%. Take `Nc1ncnc2c1ncn2CCOCP1(=O)OCCCO1`: the F in data set [1] was determined as 0.7%. Turning to `CCN(CC)C(=O)COP(=O)(O)COCCn1cnc2c(N)ncnc21`, the F in data set [1] was 3.5%.

With `Nc1ncnc2c1ncn2CCOCP(=O)(O)OCc1ccc([N+](=O)[O-])cc1`, in data set [1], the F is on record as 1.9%. With `CCOP(=O)(O)COCCn1cnc2c(N)ncnc21`, the F in data set [1] is 0%. Moreover, the IC50 in the data set on Vero was > 300 µM.

`Nc1ncnc2c1ncn2CCOCP(=O)(OCc1ccc([N+](=O)[O-])cc1)OCc1ccc([N+](=O)[O-])cc1`: in data set [1], the F is given as 1.7%. On the same count and under the same terms, for `CCCCCCCCOP(=O)(O)COCCn1cnc2c(N)ncnc21` the value was 0.8%; for `Nc1ncnc2c1ncn2CCOCP(=O)(O)OCC(F)(F)CO`, 3.5%.

As for `CCOP(=O)(COCCn1cnc2c(N)ncnc21)OCC`, the F in data set [1] came out at 42%. The concentration for half-maximal inhibition (IC50) in the data set on Vero is > 300 µM. Consider `Nc1ncnc2c1ncn2CCOCP(=O)(O)Oc1ccccc1`, for which the F in data set [1] is listed as 14%. The compound further had an IC50 with Vero of 95 µM.

Regarding `COP(=O)(COCCn1cnc2c(N)ncnc21)OC`, the F in data set [1] was 0%. For `CC(C)(C)C(=O)OCOP(=O)(COCCn1cnc2c(N)ncnc21)OCOC(=O)C(C)(C)C` [ADEFOVIR DIPIVOXIL], the F in data set [1] was found to be 17.3%. In addition, half-maximal inhibition in the data set with Vero (IC50) required 0.6 µM. Regarding `Nc1ncnc2c1ncn2CCOCP(=O)(O)O` [ADEFOVIR], in data set [1], the F is listed as 7.8%. In addition, the bioavailability in data set [2] is < 1%; in data set [3], 11%. The compound also came in with a half-inhibitory concentration (IC50) in the data set with Vero of 119 µM.

(Values after ChEMBL document CHEMBL1127545, “Synthesis, oral bioavailability determination, and in vitro evaluation of prodrugs of the antiviral agent 9-[2-(phosphonomethoxy)ethyl]adenine (PMEA)” (J Med Chem, 1994).)
